Results from ChEMBL document CHEMBL4000159, “Bartolosides E-K from a Marine Coccoid Cyanobacterium” (J Nat Prod, 2016).

Experiments:
Type in all cases: functional, cell-based
T47D = assay: Cytotoxicity against human T47D cells assessed as decrease in cell viability after 48 hrs by MTT assay
In short: (§1)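 Cells grown in DMEM Glutamax with 10% FBS, 2.5 μg/mL fungizone, 100 IU/mL penicillin and 100 μg/mL streptomycin. Seeded at 3.3 × 10^4 cells/mL and left 24 h (37 °C, 5% CO2) to adhere. Pure compounds added as dilutions from 50 to 0.003 μg/mL for 48 h. MTT 0.5 mg/mL for 3 h, formazan dissolved in DMSO, absorbance read at 550 nm. Triplicates averaged; IC50 taken from dose–response curves.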

RKO = assay: Cytotoxicity against human RKO cells assessed as decrease in cell viability after 48 hrs by MTT assay; in short: as §1
MG-63 = assay: Cytotoxicity against human MG63 cells assessed as decrease in cell viability after 48 hrs by MTT assay; settings: MG-63, 48 h; in short: as §1

| SMILES | IC50 (T47D) [µM] | IC50 (RKO) [µM] | IC50 (MG-63) [µM] |
| --- | --- | --- | --- |
| CCCCCCC(Cl)CCCCCc1c(O)cc(CCCCCCC(Cl)CCCC)cc1O[C@@H]1OC[C@@H](O)[C@H](O)[C@H]1O (some centres undefined) | 22 | 40 | 39 |
| CCCCCCCCCC(Cl)CCCCCc1cc(O)c(CCCCCC(Cl)CCCCCC)c(O[C@@H]2OC[C@@H](O)[C@H](O)[C@H]2O)c1 (some centres undefined) | > 10 | > 10 | > 10 |
| CCCCCCC(Cl)CCCCCc1cc(O)c(CCCCCC(Cl)CCCCCC)c(O[C@@H]2OC[C@@H](O)[C@H](O)[C@H]2O)c1 (some centres undefined) | > 10 | > 10 | > 10 |
| CCCCCCCC(Cl)(Cl)CCCCCc1cc(O)c(CCCCCC(Cl)CCCCCC)c(O[C@@H]2OC[C@@H](O)[C@H](O)[C@H]2O)c1 (some centres undefined) | 59.8 | > 10 | > 10 |
| CCCCCCCC(Cl)CCCCCc1cc(O)c(CCCCCC(Cl)CCCCCC)c(O[C@@H]2OC[C@@H](O)[C@H](O)[C@H]2O)c1 (some centres undefined) | 23 | 40 | 22 |
| CCCCCCCCC(Cl)CCCCCc1cc(O)c(CCCCCC(Cl)CCCCCC)c(O[C@@H]2OC[C@@H](O)[C@H](O)[C@H]2O)c1 (some centres undefined) | > 10 | > 10 | > 10 |
| CCCCCCCCCCCCCc1cc(O)c(CCCCCC(Cl)CCCCCC)c(O[C@@H]2OC[C@@H](O)[C@H](O)[C@H]2O)c1 (some centres undefined) | > 10 | > 10 | > 10 |
| CCCCCCCCCCCc1cc(O)c(CCCCCC(Cl)CCCCCC)c(O[C@@H]2OC[C@@H](O)[C@H](O)[C@H]2O)c1 (some centres undefined) | > 10 | > 10 | > 10 |
